# Test results published in ChEMBL document CHEMBL4732120, “Discovery of novel PARP/PI3K dual inhibitors with high efficiency against BRCA-proficient triple negative breast cancer” (Eur J Med Chem, 2021).
# pIC50: −log10 of the molar value.
# Columns and labels:
# [1] = target: Poly [ADP-ribose] polymerase 1 (Homo sapiens, UniProt P09874); experiment: Inhibition of PARP1 (unknown origin)
# Outline: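 PARP-1 and PI3Kα enzyme inhibition. IC50 taken from dose-response curves and given as mean ± SD of three independent experiments.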
# [2] = Elimination half life in rat liver microsomes measured after 1 hr; assay type: ADME, Microsome; conditions: read-out: beta t1/2
# Outline: (§1)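 Compound incubated 1 h with mouse, rat, dog, monkey or human liver microsomes. Derived values were the elimination rate constant k, the elimination half-life T1/2 and the intrinsic clearance CLint.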
# MDA-MB-468 [3] = experiment: Antitumor activity against human MDA-MB-468 cells xenografted in BALB/c mouse assessed as tumor growth inhibition at 50 mg/kg, ip administered every two days for 34 days relative to control; conditions: MDA-MB-468, ip, 816 h, read-out: TGI
# [4] = Toxicity in Sprague-Dawley rat assessed as change in body weight at 1000 mg/kg, po administered as single dose measured on day 2 (reference value: 273 +/- 15 g); assay type: organism-based; conditions: in vivo, 48 h, time 2 day
# [5] = Apparent permeability across basolateral to apical side in human Caco2 cells at 5 uM measured after 120 mins; assay type: ADME, cell-based; conditions: Caco-2
# Outline: (§2)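 Bidirectional permeability run, apical-to-basolateral and basolateral-to-apical. Test compound at 5 µM, incubated 120 min. Papp (10^-6 cm/s), recovery (%) and efflux ratio reported as the mean of two experiments.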
# [6] = Apparent permeability across apical to basolateral side in human Caco2 cells at 5 uM measured after 120 mins; assay type: ADME, cell-based; conditions: Caco-2; outline: as §2
# [7] = Toxicity in […] cells xenografted BALB/c mouse assessed as mortality at 50 mg/kg, ip administered every two days for 34 days; assay type: organism-based; conditions: in vivo, 816 h, time 34 day
# [8] = Intrinsic clearance in dog liver microsomes measured after 1 hr; assay type: ADME, Canis lupus familiaris, Microsome; conditions: read-out: CLH; outline: as §1
# [9] = Intrinsic clearance in mouse liver microsomes measured after 1 hr; assay type: ADME, Microsome; conditions: read-out: CLH; outline: as §1
# [10] = Intrinsic clearance in rat liver microsomes measured after 1 hr; assay type: ADME, Microsome; conditions: read-out: CLH; outline: as §1
# MDA-MB-468 [11] = experiment: Induction of apoptosis in human MDA-MB-468 cells assessed as early apoptotic cells at 1 uM measured after 72 hrs by Annexin V-FITC/propidium iodide staining based flow cytometry (reference value: 3.88%); assay type: functional
# [12] = Elimination rate constant in rat liver microsomes measured after 1 hr; assay type: ADME, Microsome; outline: as §1
# [13] = Elimination rate constant in human liver microsomes measured after 1 hr; assay type: ADME, Microsome; outline: as §1
# [14] = target: Poly [ADP-ribose] polymerase 2 (Homo sapiens, UniProt Q9UGN5); experiment: Inhibition of PARP2 (unknown origin)
# Poly [ADP-ribose] polymerase 2, sequence (Q9UGN5 whole entry): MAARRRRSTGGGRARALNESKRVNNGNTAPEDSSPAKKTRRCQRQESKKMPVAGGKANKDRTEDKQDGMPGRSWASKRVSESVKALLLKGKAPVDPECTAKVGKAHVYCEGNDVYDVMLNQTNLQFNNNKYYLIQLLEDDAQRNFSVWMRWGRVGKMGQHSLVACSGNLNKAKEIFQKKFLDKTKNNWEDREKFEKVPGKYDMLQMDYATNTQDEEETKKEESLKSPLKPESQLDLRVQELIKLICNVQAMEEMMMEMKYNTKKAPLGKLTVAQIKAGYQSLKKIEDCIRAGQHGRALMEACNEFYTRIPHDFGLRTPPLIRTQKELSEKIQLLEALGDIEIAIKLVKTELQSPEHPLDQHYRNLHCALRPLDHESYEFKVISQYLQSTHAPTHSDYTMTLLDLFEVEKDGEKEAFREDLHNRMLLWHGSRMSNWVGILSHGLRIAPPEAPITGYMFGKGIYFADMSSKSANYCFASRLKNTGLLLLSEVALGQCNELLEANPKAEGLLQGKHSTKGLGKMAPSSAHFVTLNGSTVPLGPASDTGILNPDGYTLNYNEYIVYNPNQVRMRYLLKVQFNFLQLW
# [15] = Elimination half life in human liver microsomes measured after 1 hr; assay type: ADME, Microsome; conditions: read-out: beta t1/2; outline: as §1
# Poly [ADP-ribose] polymerase 1, sequence (P09874 whole entry): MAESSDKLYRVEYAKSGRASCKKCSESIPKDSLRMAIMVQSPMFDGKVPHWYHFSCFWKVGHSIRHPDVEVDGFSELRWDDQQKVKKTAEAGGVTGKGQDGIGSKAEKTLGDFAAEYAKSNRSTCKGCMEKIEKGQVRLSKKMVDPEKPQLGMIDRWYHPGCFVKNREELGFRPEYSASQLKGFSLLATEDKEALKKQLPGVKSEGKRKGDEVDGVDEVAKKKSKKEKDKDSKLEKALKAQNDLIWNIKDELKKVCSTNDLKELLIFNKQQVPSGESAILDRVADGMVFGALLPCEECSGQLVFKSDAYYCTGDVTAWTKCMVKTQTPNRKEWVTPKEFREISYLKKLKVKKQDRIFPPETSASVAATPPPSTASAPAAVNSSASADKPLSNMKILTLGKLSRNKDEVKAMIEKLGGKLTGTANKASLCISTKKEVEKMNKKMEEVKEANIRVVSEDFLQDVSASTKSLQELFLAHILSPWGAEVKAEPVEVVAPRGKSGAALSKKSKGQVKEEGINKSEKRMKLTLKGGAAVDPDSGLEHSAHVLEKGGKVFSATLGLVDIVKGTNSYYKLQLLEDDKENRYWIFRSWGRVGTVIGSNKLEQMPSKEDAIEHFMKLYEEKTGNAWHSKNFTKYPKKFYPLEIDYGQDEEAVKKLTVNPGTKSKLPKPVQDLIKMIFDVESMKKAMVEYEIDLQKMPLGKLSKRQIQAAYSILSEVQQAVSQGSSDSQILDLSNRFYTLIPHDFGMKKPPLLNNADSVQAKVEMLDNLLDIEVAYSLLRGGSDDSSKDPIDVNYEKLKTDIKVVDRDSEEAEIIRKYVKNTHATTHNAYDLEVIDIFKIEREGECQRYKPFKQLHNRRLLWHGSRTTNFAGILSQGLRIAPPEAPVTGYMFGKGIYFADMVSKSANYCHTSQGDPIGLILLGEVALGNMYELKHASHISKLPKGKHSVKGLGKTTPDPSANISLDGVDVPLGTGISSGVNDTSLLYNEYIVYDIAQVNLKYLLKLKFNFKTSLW
structure (smiles),measurement,setting,value
NC(=O)c1cccc2cc(C(=O)N3CCN(c4nc(-c5cnc(NC(=O)CN6CCOCC6)cc5C(F)(F)F)nc(N5CCOCC5)n4)CC3)oc12,pIC50,[1],7.86
same,half-life,[2],0.703 h
same,inhibition in vivo at 50 mg/kg,MDA-MB-468 [3],54.6%
same,Activity,[4],267 g
same,"Papp B→A at 2 h, 5 µM",[5],22.1 ×10⁻⁶ cm/s
same,"Papp A→B at 2 h, 5 µM",[6],8.42 ×10⁻⁶ cm/s
same,Activity,[7],Non-Toxic
same,microsomal CLint,[8],29.3 µL/min/mg
same,microsomal CLint,[9],79.7 µL/min/mg
same,microsomal CLint,[10],32.9 µL/min/mg
same,Activity,MDA-MB-468 [11],15.8%
same,k el at 1 h,[12],0.000275 s⁻¹
same,k el at 1 h,[13],0.000122 s⁻¹
same,pIC50,[14],8.21
same,half-life,[15],1.78 h
